Test results reported in ChEMBL document CHEMBL1158423, “Antibacterial activity of berberine-NorA pump inhibitor hybrids with a methylene ether linking group” (2009).
Calls of active or inactive are those of the source. The rule behind the calls is not given here.

Legend:
[1] = tested on: Staphylococcus aureus; assay: Antibacterial activity against Staphylococcus aureus K1758 NorA efflux pump-deficient mutant after 18 hrs by twofold serial dilution method; type: functional; details: K1758, 18 h
Summary of the method: (§1)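 Broth microdilution with serial 2-fold dilutions of compound, cells inoculated at 10^5 per mL, in triplicate. MIC is the lowest concentration giving complete growth inhibition over 18 h at 37 °C. Growth is read as absorbance at 600 nm.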

[2] = tested on: Staphylococcus aureus; assay: Antibacterial activity against wild type Staphylococcus aureus 8325-4 after 18 hrs by twofold serial dilution method; type: functional; details: 8325-4, 18 h
Summary of the method: (§2)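 Broth microdilution: cells at 10^5 mL−1 in broth, serial 2-fold dilutions of compound, triplicate determinations; 18 h at 37 °C; growth followed by absorbance at 600 nm. MIC taken as the lowest concentration giving complete growth inhibition.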

[3] = tested on: Staphylococcus aureus; assay: Antibacterial activity against Staphylococcus aureus K2378 overexpressing NorA efflux pump after 18 hrs by twofold serial dilution method; type: functional; details: K2378, 18 h; summary of the method: as §1
[4] = tested on: Escherichia coli; assay: Antibacterial activity against Escherichia coli BW-25116 TolC-deficient mutant after 18 hrs by twofold serial dilution method; type: functional; details: BW25116, 18 h; summary of the method: as §1
[5] = tested on: Escherichia coli; assay: Antibacterial activity against Escherichia coli ECM116 mar1642 overexpressing […] pump after 18 hrs by twofold serial dilution method; type: functional; details: ECM116, 18 h; summary of the method: as §1
[6] = tested on: Escherichia coli; assay: Antibacterial activity against Escherichia coli K-12 after 18 hrs by twofold serial dilution method; type: functional; details: K-12, 18 h; summary of the method: as §2
[7] = tested on: Escherichia coli; assay: Antibacterial activity against Escherichia coli ECM1642 after 18 hrs by twofold serial dilution method; type: functional; details: ECM1642, 18 h; summary of the method: as §2
[8] = tested on: Staphylococcus aureus; assay: Antibacterial activity against Staphylococcus aureus K1758 NorA efflux pump-deficient mutant after 18 hrs by twofold serial dilution method relative to berberine; type: functional
[9] = tested on: Staphylococcus aureus; assay: Antibacterial activity against wild type Staphylococcus aureus 8325-4 after 18 hrs by twofold serial dilution method relative to berberine; type: functional
Summary of the method: (§3)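 Broth microdilution with an inoculum of 10^5 cells/mL and serial 2-fold compound dilutions, run in triplicate. Plates were incubated 18 h at 37 °C and growth was read as absorbance at 600 nm. MIC was the lowest concentration giving complete growth inhibition.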

[10] = tested on: Staphylococcus aureus; assay: Antibacterial activity against Staphylococcus aureus K2378 overexpressing NorA efflux pump after 18 hrs by twofold serial dilution method relative to berberine; type: functional
[11] = tested on: Escherichia coli; assay: Antibacterial activity against Escherichia coli BW-25116 TolC-deficient mutant after 18 hrs by twofold serial dilution method relative to berberine; type: functional, BW25116; summary of the method: as §3
[12] = tested on: Escherichia coli; assay: Antibacterial activity against Escherichia coli ECM116 mar1642 overexpressing […] pump after 18 hrs by twofold serial dilution method relative to berberine; type: functional; summary of the method: as §3
[13] = tested on: Enterococcus faecalis; assay: Antibacterial activity against Enterococcus faecalis OG1RF after 18 hrs by twofold serial dilution method; type: functional; summary of the method: as §2
[14] = tested on: Enterococcus faecalis; assay: Antibacterial activity against Enterococcus faecalis MMH594 after 18 hrs by twofold serial dilution method; type: functional; details: MMH594, 18 h; summary of the method: as §2
[15] = tested on: Enterococcus faecalis; assay: Antibacterial activity against Enterococcus faecalis V583 after 18 hrs by twofold serial dilution method; type: functional; details: V583, 18 h; summary of the method: as §2
[16] = molecular target: T1, Quinolone resistance protein NorA (Staphylococcus aureus) (UniProt P0A0J7); assay: Inhibition of NorA efflux pump in wild type Staphylococcus aureus 8325-4 assessed as increase in berberine accumulation at 3 uM
T1 sequence (whole entry): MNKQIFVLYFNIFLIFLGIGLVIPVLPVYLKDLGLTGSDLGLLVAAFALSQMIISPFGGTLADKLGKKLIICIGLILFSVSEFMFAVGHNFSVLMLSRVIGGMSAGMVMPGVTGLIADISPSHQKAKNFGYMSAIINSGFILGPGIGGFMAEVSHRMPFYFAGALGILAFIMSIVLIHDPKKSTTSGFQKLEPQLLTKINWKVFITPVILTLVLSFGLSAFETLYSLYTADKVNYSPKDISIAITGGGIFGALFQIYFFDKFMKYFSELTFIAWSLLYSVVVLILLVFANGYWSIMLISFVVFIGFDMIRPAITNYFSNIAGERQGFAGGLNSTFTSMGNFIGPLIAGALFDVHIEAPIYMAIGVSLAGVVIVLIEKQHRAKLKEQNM
Summary of the method: (§4)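 Cells are grown at 37 °C to OD600 1.5 and washed twice in PBS. They are energised in PBS with 10 mM dextrose (OD ~0.8) for 1 h at 37 °C with aeration, washed, then diluted to OD ~0.3 in PBS. Compounds are added at 3 μM final. Accumulation is followed by fluorescence at ex/em 355/517 nm, with cell-free background subtracted.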

[17] = molecular target: T1, Quinolone resistance protein NorA (Staphylococcus aureus); assay: Inhibition of NorA efflux pump in Staphylococcus aureus K1758 NorA efflux pump-deficient mutant assessed as increase in berberine accumulation at 3 uM; summary of the method: as §4
[18] = molecular target: T1, Quinolone resistance protein NorA (Staphylococcus aureus); assay: Inhibition of NorA efflux pump in Staphylococcus aureus K2378 overexpressing NorA efflux pump overexpressing NorA efflux pump assessed as increase in berberine accumulation at 3 uM; summary of the method: as §4
[19] = molecular target: T1, Quinolone resistance protein NorA (Staphylococcus aureus); assay: Inhibition of NorA efflux pump in wild type Staphylococcus aureus 8325-4 assessed as potentiation of EtBr uptake at 3 uM
Summary of the method: (§5)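 Cells are prepared as for the accumulation assay: grown to OD600 1.5, washed in PBS, energised 1 h at 37 °C in PBS with 10 mM dextrose, then diluted to OD ~0.3 in PBS. The inhibitor (3 μM final) is added before ethidium bromide. Uptake is read by fluorescence at ex/em 530/600 nm, with cell-free background subtracted.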

[20] = molecular target: T1, Quinolone resistance protein NorA (Staphylococcus aureus); assay: Inhibition of NorA efflux pump in Staphylococcus aureus K1758 NorA efflux pump-deficient mutant assessed as potentiation of EtBr uptake at 3 uM; summary of the method: as §5
[21] = molecular target: T1, Quinolone resistance protein NorA (Staphylococcus aureus); assay: Inhibition of NorA efflux pump in Staphylococcus aureus K2378 overexpressing NorA efflux pump assessed as potentiation of EtBr uptake at 3 uM; summary of the method: as §5
[22] = molecular target: T1, Quinolone resistance protein NorA (Staphylococcus aureus); assay: Inhibition of NorA efflux pump in Staphylococcus aureus K2378 overexpressing NorA efflux pump assessed as inhibition of EtBr efflux at 3 uM
Summary of the method: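 K2378 cells are grown at 37 °C to OD ~0.9, washed in PBS and loaded with 3 μM ethidium bromide plus 30 μg/mL reserpine for 20 min at 37 °C. After ice-cold washes, they are added at OD 0.3 to ice-cold PBS with 10 mM dextrose containing inhibitor at 3 μM final. The no-efflux control is PBS without dextrose plus reserpine. Efflux is read at ex/em 530/600 nm.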

[23] = tested on: Nucleic Acid; assay: Binding affinity to D1 duplex DNA by electrospray ionization mass spectrometry; type: nucleic-acid assay
Summary of the method: (§6)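 Duplex D1, D2 or forked F10 was annealed from complementary strands in 0.1 M ammonium acetate. ESI-MS used a 100 V cone voltage; thirty acquisitions were combined, baseline-subtracted and smoothed.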

[24] = tested on: Nucleic Acid; assay: Binding affinity to D2 duplex DNA by electrospray ionization mass spectrometry; type: nucleic-acid assay; summary of the method: as §6
[25] = tested on: Nucleic Acid; assay: Binding affinity to F10 duplex DNA by electrospray ionization mass spectrometry; type: nucleic-acid assay; summary of the method: as §6
[26] = tested on: Nucleic Acid; assay: Binding affinity to quadruplex Q1 DNA by electrospray ionization mass spectrometry; type: nucleic-acid assay
[27] = tested on: Nucleic Acid; assay: Binding affinity to quadruplex Q3 DNA by electrospray ionization mass spectrometry; type: nucleic-acid assay

Compound	MIC [1] [µM]	MIC [2] [µM]	MIC [3] [µM]	MIC [4] [µM]	MIC [5] [µM]	MIC [6] [µM]	MIC [7] [µM]	fold change (FC) [8]	fold change (FC) [9]	fold change (FC) [10]	fold change (FC) [11]	fold change (FC) [12]	MIC [13] [µM]	MIC [14] [µM]	MIC [15] [µM]	further results
COc1ccc2c(OCc3ccccn3)c3[n+](cc2c1OC)CCc1cc2c(cc1-3)OCO2.[Br-]	191	> 191	> 191	191	191	> 191	> 191	<5	<2	>3	2	2	–	–	–	–
COc1ccc2c(Cc3ccccc3-c3cc4cc([N+](=O)[O-])ccc4[nH]3)c3[n+](cc2c1OC)CCc1cc2c(cc1-3)OCO2	3.1	3.1	3.1	> 150	> 150	> 150	> 150	–	–	–	–	–	6.3	6.3	6.3	Activity [16]: Active; Activity [17]: Active; Activity [18]: Active; Activity [19]: Active; Activity [20]: Active; Activity [21]: Active; Activity [22]: Active
COc1ccc2c(OCc3ccccc3)c3[n+](cc2c1OC)CCc1cc2c(cc1-3)OCO2.[Br-]	12	24	95.8	12	24	> 192	> 192	3	14	7	27	14	–	–	–	–
COc1ccc2c(OCc3ccc(C#N)cc3)c3[n+](cc2c1OC)CCc1cc2c(cc1-3)OCO2.[Br-]	91.4	183	> 183	91.4	45.7	> 183	> 183	<2	2	4	4	7	–	–	–	–
COc1ccc2cc3[n+](cc2c1OC)CCc1cc2c(cc1-3)OCO2 [BERBERINE CHLORIDE]	40	325	> 650	325	325	> 2600	> 2600	–	–	–	–	–	650	> 650	> 650	–
COc1ccc2c(OCc3ccc4ccccc4c3)c3[n+](cc2c1OC)CCc1cc2c(cc1-3)OCO2.[Br-]	5.5	10.9	21.9	10.9	21.9	> 175	> 175	7	30	>30	30	15	–	–	–	Activity [23]: 30%; Activity [24]: 20%; Activity [25]: 15%; Activity [26]: 100%; Activity [27]: 67%
